Shown is part of a subset that was picked to be rich in hits.
Fh CTSL1 inh: cathepsin L1 inhibition, PFM18AAP counter-screen. inhibition, % at 5.96 µM. recombinant F. hepatica cathepsin L1, Z-Leu-Arg-MCA fluorescence. 0.49% of 300,000 active;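 active = inhibition above the mean of all tested compounds plus 3 SD, set per screening campaign, cut at about 17% in these data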;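 note: 0% = plate median of test compound wells and 100% = 1 µM Z-Phe-Ala-diazomethylketone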
UPR CHOP act: apoptotic UPR (CHOP) activation; 0.34% of 330,000 active; activation, % at 10 µM; CHO-CHOP luciferase reporter, luminescence; percent of tunicamycin response over DMSO baseline;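 active = at 10 µM dose, activation of 40% or more, normalized to positive control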;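 note: 100% = tunicamycin at 10 µg/mL and 0% = DMSO alone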
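Assay system: CHO cells with stable CHOP pathway luciferase reporter; Buffer or medium: F12 plus 10% serum; Times: 16-18 h cell attachment, then 6 h compound exposure, 37 °C; Signal: luciferase luminescence; Read-out basis: percent activation relative to tunicamycin control; Control set: tunicamycin high control, DMSO low control.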
UCH37 DUB inh: inhibitors of human deubiquitinating enzyme UCH37; 0.33% of 330,000 active; inhibition, % (no concentration beside the values); purified proteasome/UCH37, Ub-AMC cleavage fluorescence; Q9Y5K5; AID 588478;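 active = mean inhibition over replicate wells above about 20%, limit read from the data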;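 note: 0% = compound-free wells with enzyme and 100% = wells lacking proteasome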
Target sequence (Q9Y5K5 whole entry, looked up): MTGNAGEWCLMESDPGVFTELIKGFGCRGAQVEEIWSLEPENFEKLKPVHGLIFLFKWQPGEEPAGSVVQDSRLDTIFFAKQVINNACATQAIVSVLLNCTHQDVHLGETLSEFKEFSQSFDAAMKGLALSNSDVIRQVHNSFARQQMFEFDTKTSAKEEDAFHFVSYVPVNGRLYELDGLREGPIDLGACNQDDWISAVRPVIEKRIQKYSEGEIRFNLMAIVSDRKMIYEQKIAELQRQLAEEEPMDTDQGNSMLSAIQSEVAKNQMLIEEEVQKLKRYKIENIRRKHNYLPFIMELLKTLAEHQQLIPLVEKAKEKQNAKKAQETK
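system = Proteasome-associated human UCH37 deubiquitinase | amount = 0.15 nM proteasome as dispensed | medium = pH 7.4 Tris-HCl (50 mM) with ovalbumin, ATP-MgCl2, DTT | incubation = 30 min preincubation with enzyme, 25 min cleavage at room temperature | detection = AMC fluorescence 355/460 nm | read-out basis = percent inhibition | controls = no-proteasome and no-compound wells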
UPR XBP1 act: activators of adaptive arm of unfolded protein response (XBP1). CHO-XBP1 luciferase reporter, IRE1-XBP1 UPR activation, luminescence; percent of tunicamycin response, DMSO as zero. activation, % at 20 µM. 0.33% of 330,000 active;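 active = versus positive control, 20 µM dose yields 30% or more activation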;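 note: 100% = tunicamycin at 10 µg/mL and 0% = DMSO only wells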
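Material: CHO cell line with stable XBP1 luciferase reporter; schedule: 16-18 h cell attachment at 37 °C, then 6 h compound exposure; signal: glow luminescence from Steady-Glo reagent; medium: serum-containing F12 medium, 10% FBS; benchmarks: tunicamycin 10 µg/mL and vehicle-only wells; read-out: percent activation relative to tunicamycin reference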
CHOP inh: inhibitors of CHOP induction in ER stress response; 3.8% of 220,000 active; inhibition, % at 10 µM; CHO-K1 CHOP-promoter luciferase, tunicamycin-induced, 15-18 h;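 active = compounds that reduced the stress-induced luciferase reporter signal by more than about 70% of percent inhibition, limit read from the data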;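 note: 0% = tunicamycin plus vehicle and 100% = wells without tunicamycin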
The depositor's hits bear a star; . = not tested or not shown; ! = a repeat was not active.

SMILES	Fh CTSL1 inh	UPR CHOP act	UCH37 DUB inh	UPR XBP1 act	CHOP inh
CCc1ccc(NC(=O)CSc2nc3cc(C(=O)OC)ccc3c(=O)n2CC2CCCO2)cc1 (stereo not drawn)	-1.0	1.0	-6.3	6.2	93.6*
C(/C=C/c1ccccc1)=NN1CCN(Cc2ccccc2)CC1	.	.	1.8	.	.
N#C/C=C(/N)N1CCN(c2ccc(Cl)c(Cl)c2)CC1	0.8	-1.0	5.0	-3.9	79.7*
CC(Sc1nc2ccccc2c(=O)n1C)C(=O)Nc1ccc2c(c1)OCCO2 (stereo not drawn)	.	3.7	6.7	-1.3	.
COC(=O)C/C=C/[C@@H](C)[C@@H](C=NOC[C@H]1O[C@H](c2ccccc2)C=C[C@@H]1Oc1ccc(OC)cc1)OC	.	.	3.2	.	.
CC(/C=N/NC(=O)Cn1nccc1C)=C\c1ccc(C(C)C)cc1	1.5	7.4	.	-2.6	76.3*
COc1ccc(NC(=O)c2oc3ccccc3c2NC(=O)C2CC2)c(OC)c1	-2.2	1.6	1.4	-0.4	.
O=C(NN=Cc1ccccn1)c1ccccc1O	.	.	0.6	.	.
CC(=NNC(=O)c1cc(C)nc2ccccc12)c1ccccn1	.	.	1.1	.	.
Cc1ccc(C)c(OCC(=O)N/N=C/c2c(C)nn(-c3ccccc3)c2Cl)c1	-4.2	1.2	.	-0.7	83.0*
Cc1ccnc(NC(=O)c2cccc(OC(F)F)c2)n1	4.1	4.2	1.3	1.1	.
COC(=O)c1ccc2c(c1O)C(=O)c1ccccc1C2=O	26.1*	8.6	4.5	3.2	20.7
Cc1cccc(Oc2nc(-c3ccccn3)nc3ccccc23)c1	2.5	37.7	5.4	12.1	-43.3
COC(=O)CN(C#N)c1nc(NC(C)C)nc(NC(C)C)n1	69.2*	-1.5	1.3	-1.9	9.4
Cc1ccc(C(=O)CSc2nnc(-c3ccc4[nH]c(C)c(C)c4c3)o2)cc1C	9.4	0.4	2.4	-1.0	73.7*
CCOc1ccc(-c2c(C(=O)NN=Cc3ccc(C)s3)nnn2-c2nonc2N)cc1	.	.	-5.0	.	.
COc1ccc2nc(NC(=O)c3ccc(F)cc3)sc2c1	1.8	6.5	-94.8	2.0	.
O=C(O)COc1ccccc1C=NNC(=O)Cc1ccccc1	.	.	1.8	.	.
COCCn1c(-c2ccc(OC(F)(F)C(F)C(F)(F)F)cc2)nc2c1c(=O)[nH]c(=O)n2CC(C)C (stereo not drawn)	4.6	-1.6	-9.1	-2.4	73.3*
COCCn1c(=NC(=O)c2cc(-c3cccs3)nc3ccccc23)sc2cc(S(N)(=O)=O)ccc21	3.0	6.9	-290.4	0.3	34.0
O=C(O)CCC(=NNc1ccc(S(=O)(=O)N2CCOCC2)cc1[N+](=O)[O-])c1cccs1	.	.	20.1*	.	.
O=C(CON=Cc1cccc([N+](=O)[O-])c1)NC1CCCCC1	.	.	2.8	.	.
COc1ccc(C)cc1N=Nc1ccc(O)c2ncccc12	.	.	6.5	.	104.1*
O=[N+]([O-])c1ccc(-c2ccc(/C=N/Nc3nc(N4CCCCC4)nc(N4CCCCC4)n3)o2)cc1	.	5.6	.	4.4	95.2*
Cc1ccc(S(=O)(=O)NCC(=O)OC(C(=O)c2ccccc2)c2ccccc2)cc1 (stereo not drawn)	-43.2	1.8	0.6	0.0	24.9
SMILES	Fh CTSL1 inh	UPR CHOP act	UCH37 DUB inh	UPR XBP1 act	CHOP inh
O=C(COc1ccccc1[N+](=O)[O-])NN=C/C=C/c1ccco1	.	.	4.2	.	.
Cc1ccc(C(=O)NCC(=O)OC2CCCCC2=O)cc1C (stereo not drawn)	.	-0.1	3.6	2.4	.
CN=c1scc(-c2cccs2)n1/N=C/c1ccccc1O	1.4	-10.2	.	-5.8	93.9*
CCSc1nnc(NC(=O)NC(CC)(C(F)(F)F)C(F)(F)F)s1	-1.4	-3.9	-0.8	4.6	90.2*
CCCCC(=O)NC(c1cccs1)c1cc(Cl)c2cccnc2c1O (stereo not drawn)	-1.8	-1.6	3.3	0.0	97.2*
C(=Nc1nc2ccccc2n1CCN1CCCCC1)c1ccc2c(c1)OCO2	.	.	4.5	.	.
CN(C)c1ccc(C(CNS(=O)(=O)c2ccc3ccccc3c2)c2c[nH]c3ccccc23)cc1 (stereo not drawn)	-0.2	0.8	1.8	-0.9	76.0*
COc1ccc(CCN2C(=O)C3C4CC(C5C(C(=O)NN=Cc6ccc(Cl)cc6)=NOC45)C3C2=O)cc1OC (stereo not drawn)	.	.	7.7	.	.
Cc1c(C(=O)NC2CCCc3ccccc32)oc2ccc(S(=O)(=O)N3CCCCC3)cc12 (stereo not drawn)	1.1	0.7	2.6	13.9	84.8*
CCOC(=O)/C(C#N)=C\c1ccco1	1.3	0.5	15.0	1.6	30.0
Cc1ccc(-n2ncc3c(N4CCN(c5ccccc5)CC4)ncnc32)c(C)c1	1.0	-6.0	1.1	-7.4	84.4*
O/N=C/c1ccc(-c2cc(Cl)ccc2Cl)o1	-1.8	-3.6	.	-3.0	95.6*
CCC1CCC(C(=O)NC(CCSC)C(=O)NCCN(CC(C)C)CC(C)C)CC1 (stereo not drawn)	30.9*	0.5	6.2	-3.1	59.9
COC(=O)C(C)Oc1ccc(-c2nccc(-c3cccs3)n2)cc1 (stereo not drawn)	1.6	7.0	1.1	-0.2	91.5*
CCOc1cc(C=NN=C(N)c2nonc2N)cc(Br)c1OCc1ccc(Cl)cc1	.	.	9.4	.	.
N#CC1=C(N)c2ccccc2CC12CCCCC2	4.7	-0.9	1.2	-1.9	78.0*
COc1cc(/C=N/NC(=O)COc2c(C)cc([N+](=O)[O-])cc2C)ccc1OC(=O)c1ccccc1Br	2.9	2.5	.	4.5	76.3*
O=[N+]([O-])c1nn(-c2ccc3c(c2)OCCO3)n(O)c1=NCCC1=CCCCC1	1.9	2.0	3.3	1.0	85.6*
CCOC(=O)N=Nc1c(O)n(Cc2ccccc2)c2ccccc12	4.0	0.8	0.8	3.3	79.7*
CCc1cc2c3c(c(=O)oc2cc1O)CCCC3	1.9	-0.6	-312.3	0.8	89.9*
Nc1nc(Nc2cccc(F)c2)nc(NCc2ccco2)c1[N+](=O)[O-]	6.8	0.8	5.4	9.8	84.1*
CCOC(=O)c1c(NC(=O)CN2C(=O)NC3(CCC(C)CC3)C2=O)sc(C)c1-c1ccc(C)cc1 (stereo not drawn)	-1.0	3.5	.	8.0	81.9*
CC(=O)N(C(C)=O)N1C(=O)/C(=C/c2ccc(Cl)cc2)SC1=S	-2.4	-0.9	6.4	-0.2	91.4*
CSc1nc(-c2ccco2)nn1C(=O)c1ccc(C)cc1	2.5	-0.6	1.8	3.0	80.5*
FC(F)(F)c1cccc(N2CCN(C(=S)NC3CCCCC3)CC2)c1	-1.1	-0.6	2.3	0.4	60.6
Cc1nn(C)c(C)c1C=NO	.	.	-0.6	.	.

Bioassay records (PubChem BioAssay)
